Data taken from ChEMBL document CHEMBL4033781 (J Med Chem, 2018).
The source made the active and inactive calls. The calls are words filed in the database; no cut-off is given here.

Assays:
[1] = tested on: Rattus norvegicus; experiment: Inhibition of rat sperm total motility at 5 mg/kg administered daily via oral gavage for 6 to 12 days by SYTO staining based microscopic method relative to control; assay type: functional
In short: (§1)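 Male rats were dosed daily by oral gavage, either at 5, 10 or 20 mg/kg for 3 days, or at 5 mg/kg for 3, 6, 9 or 12 days. Animals were then sacrificed and cauda epididymal sperm collected. Total and progressive motility were measured by CASA and compared with untreated controls. Values are mean ± SEM of three experiments.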

[2] = tested on: Liver; experiment: Metabolic stability in mouse liver S9 fraction assessed as parent compound remaining at 1 uM after 60 mins relative to control; assay type: ADME, tissue-based; conditions: s9, 1 h
[3] = Apparent permeability from basolateral side to apical side in human Caco2 cells assessed as drug recovery at 1 uM after 60 mins by HPLC-MS analysis; assay type: ADME, cell-based; conditions: caco-2, 1 h
[4] = Apparent permeability from apical side to basolateral side in human Caco2 cells at 1 uM after 60 mins by HPLC-MS analysis; assay type: ADME, cell-based; conditions: caco-2, 1 h
In short: (§2)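 Caco-2 monolayers were grown on Transwell filters, with test compound at 1 × 10^-6 M. Apical-to-basolateral flux was run at 37 °C with shaking, at pH 6.5 apical and pH 7.4 basolateral. Donor was sampled over 0–60 min and receiver at 60 min. Compound was quantified by full-scan HPLC-MS. Apparent permeability and percent recovery were derived from two determinations.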

[5] = Apparent permeability from basolateral side to apical side in human Caco2 cells at 1 uM after 60 mins by HPLC-MS analysis; assay type: ADME, cell-based; conditions: caco-2, 1 h
[6] = tested on: Liver; experiment: Metabolic stability in human liver S9 fraction assessed as parent compound remaining at 1 uM after 60 mins relative to control; assay type: ADME, tissue-based; conditions: s9, 1 h
[7] = tested on: MCF7; experiment: Antiproliferative activity against human MCF7 cells up to 100 uM after 72 hrs by AlamarBlue assay; assay type: cell-based; conditions: mcf7, 72 h
[8] = molecular target: Voltage-gated inwardly rectifying potassium channel KCNH2 (Homo sapiens, UniProt Q12809); experiment: Displacement of Tracer Red from human ERG expressed in cell membranes up to 60 uM by fluorescence polarization assay
Chain of Voltage-gated inwardly rectifying potassium channel KCNH2 (Q12809 whole entry): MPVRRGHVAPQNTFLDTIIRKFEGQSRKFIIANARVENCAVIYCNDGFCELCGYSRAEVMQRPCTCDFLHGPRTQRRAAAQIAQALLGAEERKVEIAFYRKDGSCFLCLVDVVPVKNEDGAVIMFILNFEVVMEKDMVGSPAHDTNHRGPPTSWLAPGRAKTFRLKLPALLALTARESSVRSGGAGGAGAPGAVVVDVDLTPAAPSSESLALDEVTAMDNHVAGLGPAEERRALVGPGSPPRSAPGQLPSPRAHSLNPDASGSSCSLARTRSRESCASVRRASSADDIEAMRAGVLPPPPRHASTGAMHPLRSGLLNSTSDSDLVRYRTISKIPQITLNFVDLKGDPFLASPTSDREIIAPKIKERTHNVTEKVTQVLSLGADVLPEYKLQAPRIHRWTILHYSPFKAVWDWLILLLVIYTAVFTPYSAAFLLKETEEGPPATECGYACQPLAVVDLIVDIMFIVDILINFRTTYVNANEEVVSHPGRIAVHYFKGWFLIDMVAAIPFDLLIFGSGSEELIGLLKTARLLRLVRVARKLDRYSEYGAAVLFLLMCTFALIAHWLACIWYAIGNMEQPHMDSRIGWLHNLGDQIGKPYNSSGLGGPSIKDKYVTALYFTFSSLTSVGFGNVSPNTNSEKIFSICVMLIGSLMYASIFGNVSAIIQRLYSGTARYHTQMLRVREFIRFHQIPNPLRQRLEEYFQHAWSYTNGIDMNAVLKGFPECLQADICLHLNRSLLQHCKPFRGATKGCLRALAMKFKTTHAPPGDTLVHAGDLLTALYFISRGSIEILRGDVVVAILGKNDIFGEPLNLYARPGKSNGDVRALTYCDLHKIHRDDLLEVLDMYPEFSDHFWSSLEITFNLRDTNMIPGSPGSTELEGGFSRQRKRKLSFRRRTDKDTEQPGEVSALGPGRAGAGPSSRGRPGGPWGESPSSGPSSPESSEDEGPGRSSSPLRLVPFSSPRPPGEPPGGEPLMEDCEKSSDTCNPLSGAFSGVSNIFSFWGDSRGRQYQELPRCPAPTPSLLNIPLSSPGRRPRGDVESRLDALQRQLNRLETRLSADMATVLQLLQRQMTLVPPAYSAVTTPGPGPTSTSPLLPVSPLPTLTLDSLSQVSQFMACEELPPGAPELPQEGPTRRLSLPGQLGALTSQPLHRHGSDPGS
In short: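 Competitive fluorescence polarization displacement of a fluorescently tagged hERG ligand used membranes from cells stably expressing hERG. Compounds were tested up to 60 μM.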

[9] = tested on: Rattus norvegicus; experiment: Inhibition of rat sperm movement at 20 mg/kg administered via oral gavage for 3 days by SYTO staining based microscopic method relative to control; assay type: functional; conditions: 72 h; in short: as §1
[10] = Apparent permeability from apical side to basolateral side in human Caco2 cells assessed as drug recovery at 1 uM after 60 mins by HPLC-MS analysis; assay type: ADME, cell-based; conditions: caco-2, 1 h; in short: as §2
[11] = molecular target: Na+/K+ ATPase alpha-3/beta-1 (Rattus norvegicus, UniProt P06687+P07340); experiment: Inhibition of recombinant rat Na+/K+-ATPase alpha3/beta1 expressed in baculovirus infected insect Sf9 cell membranes using [gamma-32P]ATP as substrate preincubated for 20 mins followed by substrate addition measured after 30 mins by liquid scintillation counting
In short: (§3)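 Rat α/β1 isoforms were expressed in baculovirus-infected Sf9 cells (72 h, 27 °C), washed in 10 mM imidazole-HCl pH 7.5 with 1 mM EGTA, and homogenised. Homogenates were assayed in 120 mM NaCl, 30 mM KCl, 3 mM MgCl₂, 0.2 mM EGTA and 30 mM Tris-HCl pH 7.4. Reactions were started with 2 mM γ[³²P]-ATP (final) and run 30 min at 37 °C. Released ³²Pi was extracted as phosphomolybdate into isobutanol and scintillation counted. IC50 came from single-site dose–response fits.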

[12] = tested on: Rattus norvegicus; experiment: Inhibition of rat sperm progressive motility at 5 mg/kg administered daily via oral gavage for 6 to 12 days by SYTO staining based microscopic method relative to control; assay type: functional; in short: as §1
[13] = molecular target: Na+/K+ ATPase alpha-1/beta-1 (Rattus norvegicus, UniProt P06685+P07340); experiment: Inhibition of recombinant rat Na+/K+-ATPase alpha1/beta1 expressed in baculovirus infected insect Sf9 cell membranes using [gamma-32P]ATP as substrate preincubated for 20 mins followed by substrate addition measured after 30 mins by liquid scintillation counting
In short: as §3, with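 “counted. Activity was taken as the 1 mM ouabain-sensitive fraction.” for “counted.”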

[14] = tested on: Liver; experiment: Metabolic stability in dog liver S9 fraction assessed as parent compound remaining at 1 uM after 60 mins relative to control; assay type: ADME, tissue-based, Canis lupus familiaris; conditions: s9, 1 h
[15] = Metabolic stability in monkey liver S9 fraction assessed as parent compound remaining at 1 uM after 60 mins relative to control; assay type: ADME, tissue-based, Macaca mulatta; conditions: rhesus monkey, s9, 1 h
[16] = tested on: Liver; experiment: Metabolic stability in rat liver S9 fraction assessed as parent compound remaining at 1 uM after 60 mins relative to control; assay type: ADME, tissue-based; conditions: s9, 1 h
[17] = tested on: Rattus norvegicus; experiment: Inhibition of rat sperm progressive motility at 5 mg/kg administered daily via oral gavage for 3 days by SYTO staining based microscopic method; assay type: functional, organism-based; in short: as §1
[18] = tested on: Rattus norvegicus; experiment: Inhibition of rat sperm total motility at 5 mg/kg administered daily via oral gavage for 3 days by SYTO staining based microscopic method; assay type: functional, organism-based; in short: as §1

`C[C@]12C[C@@H](O)[C@H]3[C@@H](CC[C@]4(O)C[C@@H](O)C[C@@H](O)[C@]34CO)[C@@]1(O)CC[C@@H]2c1cn(Cc2ccccc2)nn1` showed an inhibition in vivo at 5 mg/kg [1] of 40%, a Stability [2] of 76% and a Drug recovery [3] of 98%. The Papp [4] was < 0.2 ×10⁻⁶ cm/s, the Papp [5] was 0.3 ×10⁻⁶ cm/s and the Stability [6] was 107%. For the same compound, the Activity [7] was “Non-Toxic”, the “inhibition (INH)” value [8] was “Not Active” and the inhibition in vivo at 20 mg/kg [9] was 50%. The Drug recovery [10] was 94%, the IC50 [11] was > 100 µM and the inhibition in vivo at 5 mg/kg [12] was 50%. The IC50 [13] was > 100 µM, the Stability [14] was 99% and the Stability [15] was 89%. The Stability [16] was 95%, the inhibition [17] was “Active” and the inhibition [18] was “Active”.
